We go through 32 compounds from ChEMBL document CHEMBL1667827, “Pyridylmethylthio derivatives as VEGF inhibitors: part 2” (Bioorg Med Chem Lett, 2011).

Series [1] addresses CYP3A4 (Homo sapiens, UniProt P08684). Description: Inhibition of CYP3A4 at 10 uM using testosterone as substrate. In kind it is ADME. The conditions noted are these: probe testosterone. A digest of the protocol:
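CYP3A4 inhibition measured as percent inhibition at 10 μM test compound, testosterone as substrate.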

Series [2] concerns HUVEC. Description: Antiangiogenic activity in HUVEC assessed as inhibition of VEGF-induced proliferation after 3 days by WST-8 assay. In kind it is functional, cell-based. To be noted: Homo sapiens, 72 h. A digest of the protocol:
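HUVEC seeded and incubated 1 day, then VEGF plus test compound added; cell number counted after 3 further days of incubation. Growth rate calculated relative to control; IC50 is concentration giving half inhibition of VEGF-induced proliferation, in nM.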
For orientation: Tetrazolium dyes change colour on reduction, which living cells bring about.

In series [3] the test system is Rattus norvegicus. Description: Antiinflammatory activity in Lewis rat adjuvant arthritis model assessed as inhibition of paw edema at 10 mg/kg, po qd for 20 days relative to control. Type of series: functional. The conditions noted are these: 480 h.
Series [4] concerns Rattus norvegicus. The series can be described thus: Antiangiogenic activity in Brown Norway rat assessed as inhibition of laser-induced neovascularization incidence rate at 3 mg/kg, po qd for 7 days relative to control. Type of series: functional. To be noted: 168 h. The method, boiled down:
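Male Brown Norway rats, eight weeks old, under anesthesia and mydriasis; krypton laser photocoagulation of Bruch's membrane. Compound suspension given orally once daily. Seven days after photocoagulation, fluorescein injected via tail vein, fundus photographed, fluorescence leaks counted; neovascularization incidence rate compared with control.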

Series [5] deals with B16. The series can be described thus: Antitumor activity against mouse B16 cells xenografted in C57BL/6N mouse assessed as tumor growth at 100 mg/kg, po qd for 10 days relative to control. Type of series: functional. The conditions noted are these: B16, 240 h. The method, boiled down: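 B16 cell suspension injected subcutaneously under anesthesia into female C57BL/6 mice, six weeks old. Compound suspension given orally once daily; ten days after cell injection, tumors excised and weighed, anti-cancer effect calculated relative to control.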

The species entered for series [6] is Rattus norvegicus. Description: animal or person. To be noted: Brown Norway, po, 168 h, read-out: INH.

CYP3A4, sequence (P08684 whole entry): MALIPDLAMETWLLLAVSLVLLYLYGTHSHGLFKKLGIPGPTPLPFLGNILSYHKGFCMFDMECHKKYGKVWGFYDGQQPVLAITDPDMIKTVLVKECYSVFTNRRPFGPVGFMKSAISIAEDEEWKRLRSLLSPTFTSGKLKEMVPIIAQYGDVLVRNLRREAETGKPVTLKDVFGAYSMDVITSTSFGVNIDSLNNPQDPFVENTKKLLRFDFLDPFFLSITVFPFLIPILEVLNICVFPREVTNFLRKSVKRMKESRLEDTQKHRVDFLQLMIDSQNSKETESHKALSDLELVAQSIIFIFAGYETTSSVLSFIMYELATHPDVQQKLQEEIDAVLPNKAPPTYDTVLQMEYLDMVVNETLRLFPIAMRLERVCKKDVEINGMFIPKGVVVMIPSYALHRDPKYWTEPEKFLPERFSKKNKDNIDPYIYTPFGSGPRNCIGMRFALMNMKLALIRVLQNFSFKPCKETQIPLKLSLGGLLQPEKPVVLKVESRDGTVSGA

As usually defined, the inhibition is the drop in the measured response relative to a control, in per cent. The term IC50 denotes the concentration needed to halve the response being measured. `CC(=O)Nc1cc(CSc2ncccc2C(=O)Nc2ccc(OC(F)(F)F)cc2)ccn1` yielded an inhibition at 10 µM in series [1] of 38%. In series [2], the IC50 is 3.9 nM.

In the case of `Clc1ccc(Nc2nnc(Cc3ccncc3)c3ccccc23)cc1` [VATALANIB], the inhibition in vivo at 10 mg/kg in series [3] turned out to be 23%.

Regarding `Cc1cc(C)cc(NC(=O)c2cccnc2SCc2cc[n+](C)cc2)c1`, the IC50 in series [2] is greater than 2000 nM.

As to `NCC(=O)Nc1cc(CSc2ncccc2C(=O)Nc2ccc(OC(F)(F)F)cc2)ccn1`, the IC50 in series [2] was 49 nM. Consider `Cc1cc(C)cc(NC(=O)c2cccnc2SCc2ccnc(NC(=O)CNCCN(C)C)c2)c1`, for which testing at 10 µM in series [1] gave an inhibition of 14%. The half-maximal inhibitory concentration (IC50) in series [2] worked out at 5.9 nM. In addition, in series [4], the inhibition in vivo at 3 mg/kg stood at 55%. In addition, the inhibition in vivo at 10 mg/kg in series [3] came to 70%. Further, the inhibition in vivo at 100 mg/kg in series [5] stood at 83%. In series [1], `CN(C)CC(=O)Nc1cc(CSc2ncccc2C(=O)Nc2ccc(OC(F)(F)F)cc2)ccn1` displayed an inhibition at 10 µM of 19%. In addition, in series [2], the IC50 turned out to be 35 nM. `Cc1cc(C)cc(NC(=O)c2cccnc2SCc2ccnc(NC(=O)CN)c2)c1` registered an inhibition at 10 µM in series [1] of 10%. Also, in series [2], the IC50 came to 48 nM. Take `Cc1cc(C)cc(NC(=O)c2cccnc2SCc2ccncc2)c1`: 10 µM produced 96% inhibition in series [1]. In turn, `Cc1cc(C)cc(NC(=O)c2cccnc2SCc2ccnc(F)c2)c1` showed an inhibition at 10 µM in series [1] of 40%. Also, the IC50 in series [2] was 13 nM. With `CNC(=O)c1cc(CSc2ncccc2C(=O)Nc2cc(C)cc(C)c2)ccn1`, the IC50 in series [2] is 18 nM. For the compound `CNc1cc(CSc2ncccc2C(=O)Nc2cc(C)cc(C)c2)ccn1`, in series [2], the IC50 was 21 nM. For `Cc1cc(C)cc(NC(=O)c2cccnc2SCc2ccnc(NC(=O)CO)c2)c1`, the IC50 in series [2] was 6.6 nM. In series [1], `CNC(=O)Nc1cc(CSc2ncccc2C(=O)Nc2cc(C)cc(C)c2)ccn1` yielded an inhibition at 10 µM of 24%. For the same compound, the IC50 in series [2] was determined as 8.8 nM. Besides, the inhibition in vivo at 100 mg/kg in series [5] came to 43%.

In the case of `Cc1cc(C)cc(NC(=O)c2cccnc2SCc2ccnc(C#N)c2)c1`, in series [1], the inhibition at 10 µM worked out at 48%. Further, in series [2], the IC50 was determined as 3.5 nM. Regarding `COC(=O)Nc1cc(CSc2ncccc2C(=O)Nc2cc(C)cc(C)c2)ccn1`, the IC50 in series [2] turned out to be 15 nM.

Take `Cc1cc(C)cc(NC(=O)c2cccnc2SCc2ccnc(N)c2)c1`: 10 µM produced 21% inhibition in series [1]. Further, the IC50 in series [2] came to 5.8 nM. Turning to `CC(=O)N(C)c1cc(CSc2ncccc2C(=O)Nc2cc(C)cc(C)c2)ccn1`, in series [2], the IC50 came out at 65 nM. Regarding `CNC(=O)Nc1cc(CSc2ncccc2C(=O)Nc2ccc(OC(F)(F)F)cc2)ccn1`, the IC50 in series [2] stood at 20 nM. As for `O=C(CNCCCO)Nc1cc(CSc2ncccc2C(=O)Nc2ccc(OC(F)(F)F)cc2)ccn1`, in series [1], the inhibition at 10 µM was determined as 33%. Also, the IC50 in series [2] worked out at 26 nM. Besides, the inhibition in vivo at 100 mg/kg in series [5] was determined as 79%.

As to `CCC(=O)Nc1cc(CSc2ncccc2C(=O)Nc2cc(C)cc(C)c2)ccn1`, the IC50 in series [2] is 1.8 nM. Regarding `Cc1cc(C)cc(NC(=O)c2cccnc2SCc2ccnc(C)c2)c1`, in series [2], the IC50 was determined as 68 nM. Same read-out and setting: for `COc1cc(CSc2ncccc2C(=O)Nc2cc(C)cc(C)c2)ccn1` the value was 100 nM.

In the case of `Cc1cc(C)cc(NC(=O)c2cccnc2SCc2ccnc(Cl)c2)c1`, in series [1], the inhibition at 10 µM was 60%. In addition, the IC50 in series [2] was 12 nM.

In series [1], `CC(=O)Nc1cc(CSc2ncccc2C(=O)Nc2cc(C)cc(C)c2)ccn1` came in with an inhibition at 10 µM of 20%. Moreover, the IC50 in series [2] was less than 0.91 nM. The compound `O=C(CO)Nc1cc(CSc2ncccc2C(=O)Nc2ccc(OC(F)(F)F)cc2)ccn1` showed an inhibition at 10 µM in series [1] of 17%. The IC50 in series [2] turned out to be 7.4 nM. For the same compound, the inhibition in vivo at 100 mg/kg in series [5] came to 85%. With `Cc1cc(C)cc(NC(=O)c2cccnc2SCc2cc[n+]([O-])cc2)c1`, 10 µM produced 16% inhibition in series [1]. Besides, the concentration for half-maximal inhibition (IC50) in series [2] was determined as 24 nM. Further, the inhibition in vivo at 100 mg/kg in series [5] was found to be 76%.

The compound `Cc1cc(C)cc(NC(=O)c2cccnc2SCc2ccnc(NC(=O)CNCCCO)c2)c1` yielded an inhibition at 10 µM in series [1] of 23%. Also, the IC50 in series [2] amounted to 18 nM. Moreover, the inhibition in vivo at 100 mg/kg in series [5] was 77%.

Compound `CSc1cc(CSc2ncccc2C(=O)Nc2cc(C)cc(C)c2)ccn1` returned an inhibition at 10 µM in series [1] of 69%. For the same compound, the IC50 in series [2] was 100 nM. In series [1], `CN(C)CCNCC(=O)Nc1cc(CSc2ncccc2C(=O)Nc2ccc(OC(F)(F)F)cc2)ccn1` came in with an inhibition at 10 µM of 29%. In series [2], the IC50 is 18 nM. The inhibition in vivo at 100 mg/kg in series [5] came out at 79%. Take `C[C@H]1C[C@H]2[C@@H]3CCC4=CC(=O)C=C[C@]4(C)[C@@]3(F)[C@@H](O)C[C@]2(C)[C@@]1(O)C(=O)COP(=O)(O)O` [BETAMETHASONE PHOSPHORIC ACID]: in series [6], the inhibition in vivo at 1 mg/kg worked out at 96%.

Turning to `Cc1cc(C)cc(NC(=O)c2cccnc2SCc2ccnc(NC(=O)CN(C)C)c2)c1`, in series [2], the IC50 was 22 nM. As to `Cc1cc(C)cc(NC(=O)c2cccnc2SCc2ccnc(N3CCOCC3)c2)c1`, the IC50 in series [2] is 84 nM.
